Source: PubChem
Only some compounds are listed: those with a hit (about 2.3% of all), similar ones and a draw of the others.
PLCb3 inh: blocks human PLC-beta3 enzyme activity; hit rate 0.18% among 370,000; Purified PLC-beta3, fluorogenic substrate, fluorescence; Q01970; inhibition, % at 12.2 µM; in the data active = inhibition above about 11%
Target sequence (Q01970 whole entry, looked up): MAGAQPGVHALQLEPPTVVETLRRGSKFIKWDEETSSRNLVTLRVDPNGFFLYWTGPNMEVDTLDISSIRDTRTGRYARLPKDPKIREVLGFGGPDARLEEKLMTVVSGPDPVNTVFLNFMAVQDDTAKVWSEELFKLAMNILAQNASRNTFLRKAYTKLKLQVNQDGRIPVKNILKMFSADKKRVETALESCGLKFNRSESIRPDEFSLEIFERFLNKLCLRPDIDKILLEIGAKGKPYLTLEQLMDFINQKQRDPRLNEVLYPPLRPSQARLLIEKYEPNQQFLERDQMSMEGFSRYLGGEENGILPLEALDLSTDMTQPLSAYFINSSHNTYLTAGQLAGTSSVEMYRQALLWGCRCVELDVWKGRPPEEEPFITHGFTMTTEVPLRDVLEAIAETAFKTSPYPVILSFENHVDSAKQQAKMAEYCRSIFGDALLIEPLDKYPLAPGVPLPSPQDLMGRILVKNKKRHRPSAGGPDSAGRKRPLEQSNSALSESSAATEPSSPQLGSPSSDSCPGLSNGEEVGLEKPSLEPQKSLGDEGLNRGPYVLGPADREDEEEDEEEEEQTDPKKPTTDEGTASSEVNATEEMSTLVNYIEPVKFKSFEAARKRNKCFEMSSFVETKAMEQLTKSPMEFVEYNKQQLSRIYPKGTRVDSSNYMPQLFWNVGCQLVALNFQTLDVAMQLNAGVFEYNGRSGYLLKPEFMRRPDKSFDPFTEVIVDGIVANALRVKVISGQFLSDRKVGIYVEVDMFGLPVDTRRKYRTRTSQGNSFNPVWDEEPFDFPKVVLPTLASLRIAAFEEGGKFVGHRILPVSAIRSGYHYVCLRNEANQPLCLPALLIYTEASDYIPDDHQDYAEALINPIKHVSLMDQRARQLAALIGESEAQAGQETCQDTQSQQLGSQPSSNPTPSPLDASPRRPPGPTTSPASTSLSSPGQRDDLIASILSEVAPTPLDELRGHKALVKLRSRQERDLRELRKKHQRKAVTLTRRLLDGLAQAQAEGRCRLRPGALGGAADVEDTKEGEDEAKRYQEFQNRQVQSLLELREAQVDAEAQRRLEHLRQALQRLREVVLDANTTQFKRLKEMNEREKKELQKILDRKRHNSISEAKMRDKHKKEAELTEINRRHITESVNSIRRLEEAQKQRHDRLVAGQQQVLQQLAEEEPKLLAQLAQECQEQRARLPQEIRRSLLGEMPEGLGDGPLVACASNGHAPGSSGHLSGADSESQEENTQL
ADAM10 inh: ADAM10 inhibition, QFRET primary screen; O14672; recombinant ADAM10, EDANS/DABCYL FRET peptide cleavage, 3 h; inhibition, % at 7 µM; hit rate 0.62% among 370,000; AID 720582;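 active = inhibition above a per-campaign cutoff equal to the mean of compounds falling between control-based bounds plus 3 SD, cut at about 20% in these data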
PLC-gamma1 inh: inhibitors of human phospholipase C gamma1; hit rate 0.84% among 370,000; purified PLC-gamma1, fluorogenic substrate, fluorescence; inhibition, % at 12.2 µM; in the data active = inhibition above about 9.5%
ADAM17 inh: ADAM17 inhibition, QFRET primary screen; inhibition, % at 6.95 µM; recombinant ADAM17, EDANS/DABCYL FRET peptide cleavage; hit rate 0.83% among 370,000; P78536; AID 720648;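 active = inhibition above the mean of compounds lying between control limits plus 3 SD, set per campaign, cut at about 8.5% in these data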
Tb MetRS inh: blocks T. brucei methionyl-tRNA synthetase activity | inhibition, % at 11.9 µM | purified T. brucei MetRS, ATP depletion, Kinase-Glo luminescence | hit rate 0.4% among 360,000;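 active = inhibition above a per-plate cutoff of the control wells' mean inhibition plus 3 SD, cut at about 5.5% in these data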
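Material – parasite MetRS enzyme · Medium – HEPES-MgCl2-KCl buffer plus DTT, spermine, BSA, pyrophosphatase · Reagent – ATP, methionine and E. coli bulk tRNA substrates · Times – 15 min enzyme-compound preincubation, 2 h reaction, 10 min detection, 25 °C · Measured by – luminescence of leftover ATP · Evaluation – percent inhibition relative to median high and low control wells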
TbMetRS confirm: Trypanosoma brucei MetRS inhibition confirmed; shares compounds with Tb MetRS inh; T. brucei MetRS enzyme, luminescence (ATP depletion); inhibition, % at 11.9 µM; hit rate 93% among 1,400; AID 624412; in the data active = inhibition above about 7%
Jurkat cytotox: kills Jurkat cells in T. brucei MetRS counterscreen. inhibition, % at 8.3 µM. AID 624413. Jurkat cells viability, ATP luminescence. shares compounds with Tb MetRS inh. hit rate 12% among 1,400; in the data active = inhibition above about 15%
Tb MetRS inh FP: inhibits T. brucei methionyl tRNA synthetase in orthogonal FP test | shares compounds with Tb MetRS inh | purified T. brucei MetRS, fluorescence polarization | inhibition, % at 11.9 µM | hit rate 44% among 1,400 | AID 651607; in the data active = inhibition above about 17%
Numbers stand for hits; - = inactive; . = not tested or not shown.

SMILES	PLCb3 inh	ADAM10 inh	PLC-gamma1 inh	ADAM17 inh	Tb MetRS inh	TbMetRS confirm	Jurkat cytotox	Tb MetRS inh FP
CC(C)(C)OC(=O)N1CCC(N[C@@H](Cc2c[nH]c3ccccc23)C(=O)NCC(c2ccccc2)c2ccccc2)(C(=O)NC2CCCCC2)CC1	-	-	-	-	.	.	.	.
COC(=O)[C@]12C[C@H](CC(=O)NCc3cccc(C(F)(F)F)c3)C(=O)N(Cc3ccccc3)C1=C[C@H](C1CCCC1)O[C@@H]2C	-	-	-	-	.	.	.	.
NC1=NC2(CCCCC2)n2c(nc3ccccc32)N1	-	-	-	-	-	.	.	.
O=C1CCC(=O)N1OCCCOc1ccc(Br)cc1Cl	-	-	-	-	7.0	14.8	-	32.8
CC(C)(C)OC(=O)N1CCC[C@H]1C(=O)NCc1ccc(Cl)cc1Cl	-	-	-	-	5.7	14	-	-
O=S(=O)(Nc1nccs1)c1ccc(NCc2cc(Br)cc(Br)c2O)cc1	-	-	-	-	36	68	-	24
O=C(c1cccc(C(=O)N2CCN(c3ccccc3F)CC2)c1)N1CCN(c2ccccc2F)CC1	-	-	-	-	-	.	.	.
CCOC(=O)C1CCCN(c2cc(=O)n(C3CCCCC3)c(=O)[nH]2)C1 (configuration not stated)	-	-	-	-	-	.	.	.
CCOc1cc(/C=C2\SC(=S)N(NS(=O)(=O)c3ccc(C)cc3)C2=O)ccc1O	-	-	-	-	5.8	11	-	32
CC(O)CNc1nc2ccccc2n1-c1ncnc2sc3c(c12)CCC3 (configuration not stated)	-	-	-	-	9.3	16.0	-	-
O=C(NCc1nc2ccccc2[nH]1)C1=C[C@H](c2ccc(C(F)(F)F)cc2)C[C@H](OCCCCO)O1	-	-	-	-	30.6	69.0	-	38.0
Clc1ccc(OCCCCCN2CCCC2)c(Br)c1	-	-	-	-	6.2	13.3	-	-
Clc1ccc(OCCCN2CCCCC2)c(Br)c1	-	-	-	-	17.1	28.3	-	-
O=C(CCNC(=O)c1ccccc1Cl)Nc1cc(C(F)(F)F)ccc1Cl	-	-	-	-	-	.	.	.
CC1(C(=O)NS(=O)(=O)c2ccc(C#N)cc2)CCN1C(=O)C1(c2ccc(Cl)cc2)CC1 (configuration not stated)	-	-	-	-	-	.	.	.
O=C(COc1ccc(S(=O)(=O)N2CCOCC2)cc1)Nc1ccc(Br)cc1	-	-	-	-	17.6	50.2	16.8	32.6
CC1(Cc2cc(Cl)ccc2C(F)(F)F)C(=O)Nc2cc(F)ccc21 (configuration not stated)	.	.	.	.	-	.	.	.
O=C(CSc1nnc2c(n1)[nH]c1ccccc12)Nc1nncs1	-	-	-	-	24	43	-	19
O=C1[C@@H]2Cc3c([nH]c4ccccc34)C(c3ccc([N+](=O)[O-])cc3)N2C(=O)CN1C1CC1 (some centres not stated)	-	-	-	-	9.4	20.1	-	-
COc1cccc(C2c3[nH]c4ccccc4c3C[C@H]3C(=O)N(CCCCCO)CC(=O)N23)c1 (some centres not stated)	-	-	-	-	10.0	20.5	-	-
COc1ccc(-n2c(=S)[nH]c3cc(C(=O)O)ccc3c2=O)cc1	-	-	-	-	-	.	.	.
CC(C)[C@H](NC(=O)c1cc2cc(Cl)ccc2n1C)C(=O)N[C@@H](C(=O)O)c1ccccc1	-	-	-	-	-	.	.	.
CCc1ccccc1OCC(=O)Nc1cccc(S(=O)(=O)NC2=NCCCCC2)c1	-	-	-	-	19.6	40.5	-	17.9
Cc1nnc(NC(=O)c2c(-c3ccccc3Cl)noc2C)s1	-	-	-	-	-	.	.	.
CCOC(=O)[C@]12CCCC=C1N(Cc1ccc(Cl)cc1Cl)C(=O)[C@H](CC(=O)N1CCC(c3ccccc3)CC1)C2	-	-	-	-	-	.	.	.
CCOc1ccc(CN2CCN(Cc3cccc4c3OCO4)CC2CCO)cc1 (configuration not stated)	-	-	-	-	-	.	.	.
CC(=O)c1cccc(NC(=S)NC2CCCCCCC2)c1	-	-	-	-	-	.	.	.
COc1ccc(-c2cc(NC(=O)Cc3c[nH]c4ccccc34)ccc2Nc2cccnc2)cc1F	-	-	-	-	.	.	.	.
O=c1[nH]c2cc3ccccc3cc2nc1-c1nnnn1Cc1ccccc1	-	-	-	-	22	38	-	18
